In ChEMBL document CHEMBL1687936, “Radiosynthesis and biological evaluation of L- and D-S-(3-[18F]fluoropropyl)homocysteine for tumor imaging using positron emission tomography” (J Med Chem, 2011):

Legend:
Pancreas [1] = experiment: Metabolic stability in pancreas of BALB/c nude mouse xenografted with human A375 cells assessed as radioactivity after 0.25 to 1 hrs by HPLC analysis; type: ADME, tissue-based, A-375; conditions: in vivo
Summary of the method: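 A375-tumored Balb/c nude mice received 18-20 MBq tracer iv. Plasma and urine were spiked with unlabeled FPHCys and KF and injected directly; tissues were sonicated in saline with carrier and centrifuged at 6000g. Radio-HPLC on C18 with methanol/phosphate buffer pH 6 gave intact fraction as authentic peak over total activity, at 0.25, 1 and 2 h.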

Spleen [2] = experiment: Biodistribution in spleen of BALB/c nude mouse xenografted with human A375 cells at 0.8 to 1 MBq, iv after 120 mins by gamma-counter; type: ADME, organism-based, A-375; conditions: in vivo, 2 h
Summary of the method: (§1)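 Female Balb/c nude mice with s.c. A375 flank tumors, studied 26 days after tumor induction. Tracer 0.8-1 MBq in 100 μL saline given i.v. Groups of n = 5 killed at 15, 30, 60 and 120 min. Organs weighed and counted in a γ-counter against dilutions of the injected dose. Values are % ID/g wet tissue, mean ± SD.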

Kidney [3] = experiment: Biodistribution in kidney of BALB/c nude mouse xenografted with human A375 cells at 0.8 to 1 MBq, iv after 30 mins by gamma-counter; type: ADME, organism-based, A-375; conditions: in vivo, 0.5 h; summary of the method: as §1
Brain [4] = experiment: Biodistribution in brain of BALB/c nude mouse xenografted with human A375 cells at 0.8 to 1 MBq, iv after 60 mins by gamma-counter; type: ADME, organism-based, A-375; conditions: in vivo, 1 h; summary of the method: as §1
Muscle tissue [5] = experiment: Biodistribution in muscle of BALB/c nude mouse xenografted with human A375 cells at 0.8 to 1 MBq, iv after 60 mins by gamma-counter; type: ADME, organism-based, A-375; conditions: in vivo, 1 h; summary of the method: as §1
Lung = experiment: Biodistribution in lungs of BALB/c nude mouse xenografted with human A375 cells at 0.8 to 1 MBq, iv after 15 mins by gamma-counter; type: ADME, organism-based, A-375; conditions: in vivo, 0.25 h; summary of the method: as §1
HT-29 = experiment: Cellular uptake in human HT-29 cells assessed as accumulation per 10^5 cells after 4 hours by gamma-counter; type: ADME, cell-based; conditions: ht-29, 4 h
Summary of the method: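 Cells seeded at 2.5 × 10^5 per well in RPMI-1640 with 10% FBS and 2 mM L-glutamine, attached overnight, then washed with warm PBS. Incubated at 37 °C with 0.37 MBq [18F]tracer in PBS for 2–240 min. Cells washed with ice-cold PBS, lysed in 0.2 N NaOH and counted by γ-counter. Read as % applied dose per 10^5 cells, decay-corrected, n = 3.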

Muscle tissue [6] = experiment: Biodistribution in muscle of BALB/c nude mouse xenografted with human A375 cells at 0.8 to 1 MBq, iv after 15 mins by gamma-counter; type: ADME, organism-based, A-375; conditions: in vivo, 0.25 h; summary of the method: as §1
A-375 = experiment: Drug uptake in human A375 cells in presence of amino acid transport system A inhibitor MeAIB; type: ADME, cell-based
Summary of the method: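 Cells were prepared as for the uptake assay and preincubated at 37 °C with inhibitor at 12.5 mmol/L in PBS; controls received PBS. 0.37 MBq [18F]tracer was added and incubated 30 min at 37 °C. Cells were washed cold, lysed and γ-counted. Uptake is given as % of the control group, n = 3.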

Bone [7] = experiment: Biodistribution in bone of BALB/c nude mouse xenografted with human A375 cells at 0.8 to 1 MBq, iv after 60 mins by gamma-counter; type: ADME, organism-based, Bone element, A-375; conditions: in vivo, 1 h; summary of the method: as §1
Heart [8] = experiment: Biodistribution in heart of BALB/c nude mouse xenografted with human A375 cells at 0.8 to 1 MBq, iv after 30 mins by gamma-counter; type: ADME, organism-based, A-375; conditions: in vivo, 0.5 h; summary of the method: as §1
Pancreas [9] = experiment: Biodistribution in pancreas of BALB/c nude mouse xenografted with human A375 cells at 0.8 to 1 MBq, iv after 30 mins by gamma-counter; type: ADME, organism-based, A-375; conditions: in vivo, 0.5 h; summary of the method: as §1
[10] = Biodistribution in tumor of BALB/c nude mouse xenografted with human A375 cells at 0.8 to 1 MBq, iv after 120 mins by gamma-counter; type: ADME, organism-based, Neoplasm, A-375; conditions: in vivo, 2 h; summary of the method: as §1
Brain [11] = experiment: Drug level in brain cortex extract of BALB/c nude mouse xenografted with human A375 cells assessed as radioactivity in protein fraction after 0.25 to 2 hrs; type: ADME, tissue-based, A-375; conditions: in vivo
Summary of the method: (§2)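 Female Balb/c nude mice bore subcutaneous A375 flank tumors and received 18-20 MBq tracer iv. Plasma or tissue was sonicated in 10% TCA with unlabeled FPHCys and KF, then centrifuged at 6000g; the pellet was re-extracted twice. Protein-bound fraction is pellet versus supernatant radioactivity, sampled at 0.25, 1 and 2 h.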

[12] = Biodistribution in tumor of BALB/c nude mouse xenografted with human A375 cells at 0.8 to 1 MBq, iv after 30 mins by gamma-counter; type: ADME, organism-based, Neoplasm, A-375; conditions: in vivo, 0.5 h; summary of the method: as §1
Kidney [13] = experiment: Biodistribution in kidney of BALB/c nude mouse xenografted with human A375 cells at 0.8 to 1 MBq, iv after 15 mins by gamma-counter; type: ADME, organism-based, A-375; conditions: in vivo, 0.25 h; summary of the method: as §1
Blood = experiment: Biodistribution in blood of BALB/c nude mouse xenografted with human A375 cells at 0.8 to 1 MBq, iv after 120 mins by gamma-counter; type: ADME, organism-based, A-375; conditions: in vivo, 2 h; summary of the method: as §1
[14] = Drug level in tumor extract of BALB/c nude mouse xenografted with human A375 cells assessed as radioactivity in protein fraction after 0.25 to 2 hrs; type: ADME, Neoplasm, A-375; conditions: in vivo; summary of the method: as §2
[15] = Biodistribution in tumor of BALB/c nude mouse xenografted with human A375 cells at 0.8 to 1 MBq, iv after 15 mins by gamma-counter; type: ADME, organism-based, Neoplasm, A-375; conditions: in vivo, 0.25 h; summary of the method: as §1
Bone [16] = experiment: Biodistribution in bone of BALB/c nude mouse xenografted with human A375 cells at 0.8 to 1 MBq, iv after 15 mins by gamma-counter; type: ADME, organism-based, Bone element, A-375; conditions: in vivo, 0.25 h; summary of the method: as §1
Heart [17] = experiment: Biodistribution in heart of BALB/c nude mouse xenografted with human A375 cells at 0.8 to 1 MBq, iv after 60 mins by gamma-counter; type: ADME, organism-based, A-375; conditions: in vivo, 1 h; summary of the method: as §1
Spleen [18] = experiment: Biodistribution in spleen of BALB/c nude mouse xenografted with human A375 cells at 0.8 to 1 MBq, iv after 30 mins by gamma-counter; type: ADME, organism-based, A-375; conditions: in vivo, 0.5 h; summary of the method: as §1
Kidney [19] = experiment: Biodistribution in kidney of BALB/c nude mouse xenografted with human A375 cells after 60 mins by PET/CT imaging; type: ADME, organism-based, A-375; conditions: in vivo, 1 h
Summary of the method: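 Female Balb/c nude mice with A375 tumors (1×10^6 cells in Ca/Mg-free PBS injected s.c. in left flank at 6 weeks old). Mice under isoflurane in oxygen. 10 min CT scan, then 18-20 MBq tracer in 100 μL saline given i.v. with a 2 h PET acquisition. Coronal images at 60 min postinjection; n = 3.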

Heart [20] = experiment: Biodistribution in heart of BALB/c nude mouse xenografted with human A375 cells at 0.8 to 1 MBq, iv after 15 mins by gamma-counter; type: ADME, organism-based, A-375; conditions: in vivo, 0.25 h; summary of the method: as §1
Pancreas [21] = experiment: Biodistribution in pancreas of BALB/c nude mouse xenografted with human A375 cells at 0.8 to 1 MBq, iv after 120 mins by gamma-counter; type: ADME, organism-based, A-375; conditions: in vivo, 2 h; summary of the method: as §1
Spleen [22] = experiment: Biodistribution in spleen of BALB/c nude mouse xenografted with human A375 cells at 0.8 to 1 MBq, iv after 15 mins by gamma-counter; type: ADME, organism-based, A-375; conditions: in vivo, 0.25 h; summary of the method: as §1
[23] = Biodistribution in tumor of BALB/c nude mouse xenografted with human A375 cells at 0.8 to 1 MBq, iv after 60 mins by gamma-counter; type: ADME, organism-based, Neoplasm, A-375; conditions: in vivo, 1 h; summary of the method: as §1
Plasma = experiment: Drug level in plasma of BALB/c nude mouse xenografted with human A375 cells assessed as radioactivity in protein fractions after 0.25 to 2 hrs; type: ADME, cell-free, A-375; conditions: in vivo; summary of the method: as §2
Brain [24] = experiment: Biodistribution in brain of BALB/c nude mouse xenografted with human A375 cells at 0.8 to 1 MBq, iv after 30 mins by gamma-counter; type: ADME, organism-based, A-375; conditions: in vivo, 0.5 h; summary of the method: as §1

Compound: Cl.N[C@@H](CCSCCC[18F])C(=O)O
- Stability (Pancreas [1]): 85%
- Drug uptake (Spleen [2]): 1.39 % ID/g
- Drug uptake (Kidney [3]): 12.6 % ID/g
- Drug uptake (Brain [4]): 1.3 % ID/g
- Drug uptake (Muscle tissue [5]): 2.52 % ID/g
- Drug uptake (Lung): 5.21 % ID/g
- Drug uptake (HT-29): 2%
- Drug uptake (Muscle tissue [6]): 4.12 % ID/g
- Drug uptake (A-375): Active
- Drug uptake (Bone [7]): 2.31 % ID/g
- Drug uptake (Heart [8]): 4.2 % ID/g
- Drug uptake (Pancreas [9]): 12.3 % ID/g
- Drug uptake [10]: 4.4 % ID/g
- Drug uptake (Brain [11]): 1%
- Drug uptake [12]: 8.28 % ID/g
- Drug uptake (Kidney [13]): 15.4 % ID/g
- Drug uptake (Blood): 1.38 % ID/g
- Drug uptake [14]: 1%
- Drug uptake [15]: 9.41 % ID/g
- Drug uptake (Bone [16]): 3.33 % ID/g
- Drug uptake (Heart [17]): 2.32 % ID/g
- Drug uptake (Spleen [18]): 4.18 % ID/g
- Drug uptake (Kidney [19]): Active
- Drug uptake (Heart [20]): 5.08 % ID/g
- Drug uptake (Pancreas [21]): 3.77 % ID/g
- Drug uptake (Spleen [22]): 5.05 % ID/g
- Drug uptake [23]: 5.64 % ID/g
- Drug uptake (Plasma): 1%
- Drug uptake (Brain [24]): 2.57 % ID/g

Compound: Cl.N[C@H](CCSCCC[18F])C(=O)O
- Stability (Pancreas [1]): 85%
- Drug uptake (Spleen [2]): 0.31 % ID/g
- Drug uptake (Kidney [3]): 6.49 % ID/g
- Drug uptake (Brain [4]): 0.75 % ID/g
- Drug uptake (Muscle tissue [5]): 1.44 % ID/g
- Drug uptake (Lung): 4.11 % ID/g
- Drug uptake (HT-29): 1.6%
- Drug uptake (Muscle tissue [6]): 2.12 % ID/g
- Drug uptake (A-375): Active
- Drug uptake (Bone [7]): 1.63 % ID/g
- Drug uptake (Heart [8]): 3.05 % ID/g
- Drug uptake (Pancreas [9]): 19.6 % ID/g
- Drug uptake [10]: 1.68 % ID/g
- Drug uptake (Brain [11]): 1%
- Drug uptake [12]: 5.87 % ID/g
- Drug uptake (Kidney [13]): 12.2 % ID/g
- Drug uptake (Blood): 0.89 % ID/g
- Drug uptake [14]: 1%
- Drug uptake [15]: 6.01 % ID/g
- Drug uptake (Bone [16]): 2.55 % ID/g
- Drug uptake (Heart [17]): 1.16 % ID/g
- Drug uptake (Spleen [18]): 2.83 % ID/g
- Drug uptake (Kidney [19]): Active
- Drug uptake (Heart [20]): 3.92 % ID/g
- Drug uptake (Pancreas [21]): 1.43 % ID/g
- Drug uptake (Spleen [22]): 4.24 % ID/g
- Drug uptake [23]: 3.91 % ID/g
- Drug uptake (Plasma): 1%
- Drug uptake (Brain [24]): 1.56 % ID/g
